Source: ChEMBL document CHEMBL1121418, “Synthesis of syn and anti isomers of 6-[[(hydroxyimino)phenyl]methyl]-1-[(1-methylethyl)sulfonyl]-1H-benzimidazol-2-amine. Inhibitors of rhinovirus multiplication” (1980)
In brackets after ≈: the same amount, converted by molar mass.

Experiments:
HeLa [1] = assay: Tested in plaque-reduction assay with rhinovirus type 20 at indicated concentration. and the number of plaque formed was reported at conc. 0.35 ug/mL; type: functional, Homo sapiens
Outline: (§1)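 Virus was adsorbed onto confluent monolayers for 1 h at room temperature. Monolayers were overlaid with a 1:1 mix of 1% agarose and 2× MEM (Earle's salts, 2.5% FBS) containing compound, diluted from a 10000 μg/mL Me2SO stock. Flasks were incubated at 32 °C until control plaques reached 2–10 mm. Cells were then fixed in 10% formalin–2% sodium acetate and stained with crystal violet, and plaques were counted. Counts from duplicate flasks were averaged.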

HeLa [2] = assay: Tested in plaque-reduction assay with rhinovirus type 20 at indicated concentration. and the number of plaque formed was reported at conc. 0.75 ug/mL; type: functional, Homo sapiens; outline: as §1
HeLa [3] = assay: Tested in plaque-reduction assay with rhinovirus type 20 at indicated concentration. and the number of plaque formed was reported at conc. 0.00 ug/mL; type: functional, Homo sapiens; outline: as §1
HeLa [4] = assay: Tested in plaque-reduction assay with rhinovirus type 20 at indicated concentration. and the number of plaque formed was reported at conc. 0.02 ug/mL; type: functional, Homo sapiens; outline: as §1
HeLa [5] = assay: Tested in plaque-reduction assay with rhinovirus type 20 at indicated concentration. and the number of plaque formed was reported at conc. 0.04 ug/mL; type: functional, Homo sapiens; outline: as §1
HeLa [6] = assay: Tested in plaque-reduction assay with rhinovirus type 20 at indicated concentration. and the number of plaque formed was reported at conc. 0.08 ug/mL; type: functional, Homo sapiens; outline: as §1
HeLa [7] = assay: Tested in plaque-reduction assay with rhinovirus type 20 at indicated concentration. and the number of plaque formed was reported at conc. 0.17 ug/mL; type: functional, Homo sapiens; outline: as §1
HeLa [8] = assay: Percent reduction of plaque formation by rhinovirus type 20 in HeLa cells at conc. 0.00 ug/mL.; type: functional, Homo sapiens; outline: as §1
HeLa [9] = assay: Percent reduction of plaque formation by rhinovirus type 20 in HeLa cells at conc. 0.02 ug/mL.; type: functional, Homo sapiens; outline: as §1
HeLa [10] = assay: Percent reduction of plaque formation by rhinovirus type 20 in HeLa cells at conc. 0.04 ug/mL.; type: functional, Homo sapiens; outline: as §1
HeLa [11] = assay: Percent reduction of plaque formation by rhinovirus type 20 in HeLa cells at conc. 0.08 ug/mL.; type: functional, Homo sapiens; outline: as §1
HeLa [12] = assay: Percent reduction of plaque formation by rhinovirus type 20 in HeLa cells at conc. 0.17 ug/mL.; type: functional, Homo sapiens; outline: as §1
HeLa [13] = assay: Percent reduction of plaque formation by rhinovirus type 20 in HeLa cells at conc. 0.35 ug/mL.; type: functional, Homo sapiens; outline: as §1
HeLa [14] = assay: Percent reduction of plaque formation by rhinovirus type 20 in HeLa cells at conc. 0.75 ug/mL.; type: functional, Homo sapiens; outline: as §1
HeLa [15] = assay: Dose required to prevent rhinovirus type 14 plaque formation in HeLa cells by 50%ug/mL of agar overlay; type: functional, Homo sapiens
Outline: (§2)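 Confluent monolayers were infected with diluted virus and allowed to adsorb for 1 h at room temperature. They were then overlaid with 1% agarose mixed 1:1 with 2× MEM (Earle's salts, 2.5% FBS), containing compound diluted from a 10000 μg/mL Me2SO stock. Incubation was at 32 °C until control plaques reached 2–10 mm. Cells were fixed with formalin–sodium acetate and stained with crystal violet, and plaques were counted. Duplicate flasks were averaged, and ID50 was estimated by plotting results between 10% and 90% inhibition.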

HeLa [16] = assay: Dose required to prevent rhinovirus type 15 plaque formation in HeLa cells by 50%ug/mL of agar overlay; type: functional; conditions: Homo sapiens, read-out: ID50 (the source's name); outline: as §2
HeLa [17] = assay: Dose required to prevent rhinovirus type 16 plaque formation in HeLa cells by 50%ug/mL of agar overlay; type: functional; conditions: Homo sapiens, read-out: ID50 (the source's name); outline: as §2
HeLa [18] = assay: Dose required to prevent rhinovirus type 20 plaque formation in HeLa cells by 50%ug/mL of agar overlay; type: functional; conditions: Homo sapiens, read-out: ID50 (the source's name); outline: as §2
HeLa [19] = assay: Dose required to prevent rhinovirus type 3 plaque formation in HeLa cells by 50%ug/mL of agar overlay; type: functional; conditions: Homo sapiens, read-out: ID50 (the source's name)
Outline: (§3)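 Confluent monolayers in flasks received 0.3 mL of diluted virus and adsorbed 1 h at room temperature. They were then overlaid with 1% agarose plus 2× MEM (Earle's salts, 2.5% FBS, penicillin, streptomycin) containing compound diluted from a 10000 μg/mL Me₂SO stock. Flasks were held at 32 °C until control plaques reached 2–10 mm, then fixed with formalin-acetate and stained with crystal violet. Plaques were counted in duplicate flasks and averaged, and ID₅₀ was estimated by plotting the 10–90% inhibition points.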

HeLa [20] = assay: Dose required to prevent rhinovirus type 32 plaque formation in HeLa cells by 50%ug/mL of agar overlay; type: functional; conditions: Homo sapiens, read-out: ID50 (the source's name); outline: as §2
HeLa [21] = assay: Dose required to prevent rhinovirus type 33 plaque formation in HeLa cells by 50%ug/mL of agar overlay; type: functional; conditions: Homo sapiens, read-out: ID50 (the source's name); outline: as §2
HeLa [22] = assay: Dose required to prevent rhinovirus type 37 plaque formation in HeLa cells by 50%ug/mL of agar overlay; type: functional; conditions: Homo sapiens, read-out: ID50 (the source's name); outline: as §3
HeLa [23] = assay: Dose required to prevent rhinovirus type 48 plaque formation in HeLa cells by 50%ug/mL of agar overlay; type: functional; conditions: Homo sapiens, read-out: ID50 (the source's name); outline: as §2
HeLa [24] = assay: Dose required to prevent rhinovirus type 50 plaque formation in HeLa cells by 50%ug/mL of agar overlay; type: functional; conditions: Homo sapiens, read-out: ID50 (the source's name); outline: as §3
HeLa [25] = assay: Dose required to prevent rhinovirus type 61 plaque formation in HeLa cells by 50%ug/mL of agar overlay; type: functional; conditions: Homo sapiens, read-out: ID50 (the source's name); outline: as §2
HeLa [26] = assay: Dose required to prevent rhinovirus type 65 plaque formation in HeLa cells by 50%ug/mL of agar overlay; type: functional; conditions: Homo sapiens, read-out: ID50 (the source's name); outline: as §2
HeLa [27] = assay: Dose required to prevent rhinovirus type 69 plaque formation in HeLa cells by 50%ug/mL of agar overlay; type: functional; conditions: Homo sapiens, read-out: ID50 (the source's name); outline: as §2
HeLa [28] = assay: Dose required to prevent rhinovirus type 72 plaque formation in HeLa cells by 50%ug/mL of agar overlay; type: functional; conditions: Homo sapiens, read-out: ID50 (the source's name); outline: as §2
HeLa [29] = assay: Tested in plaque-reduction assay with rhinovirus type 20 at indicated concentration. and the number of plaque formed was reported at conc. 1.5 ug/mL; type: functional, Homo sapiens; outline: as §1
HeLa [30] = assay: Tested in plaque-reduction assay with rhinovirus type 20 at indicated concentration. and the number of plaque formed was reported at conc. 3.0 ug/mL; type: functional, Homo sapiens; outline: as §1
HeLa [31] = assay: Percent reduction of plaque formation by rhinovirus type 20 in HeLa cells at conc. 1.5 ug/mL.; type: functional, Homo sapiens; outline: as §1
HeLa [32] = assay: Percent reduction of plaque formation by rhinovirus type 20 in HeLa cells at conc. 3.0 ug/mL.; type: functional, Homo sapiens; outline: as §1
HeLa [33] = assay: Dose required to prevent rhinovirus type 70 plaque formation in HeLa cells by 50%ug/mL of agar overlay; type: functional; conditions: Homo sapiens, read-out: ID50 (the source's name); outline: as §3

SMILES | No. of plaques (HeLa [1]) | No. of plaques (HeLa [2]) | No. of plaques (HeLa [3]) | No. of plaques (HeLa [6]) | No. of plaques (HeLa [7]) | Reduction (HeLa [8]) | Reduction (HeLa [11]) | Reduction (HeLa [12]) | Reduction (HeLa [13]) | Reduction (HeLa [14]) | IC50 (HeLa [16]) | IC50 (HeLa [17]) | IC50 (HeLa [18]) | IC50 (HeLa [19]) | IC50 (HeLa [20]) | IC50 (HeLa [21]) | IC50 (HeLa [22]) | IC50 (HeLa [23]) | IC50 (HeLa [24]) | IC50 (HeLa [25]) | also measured
CC(C)S(=O)(=O)n1c(N)nc2ccc(/C(=N/O)c3ccccc3)cc21 [ENVIROXIME] | 0 | 0 | 153 | 0 | 0 | 0% | 100% | 100% | 100% | 100% | 0.02 mg/L (≈ 0.0558 µM) | 0.02 mg/L (≈ 0.0558 µM) | 0.02 mg/L (≈ 0.0558 µM) | 0.04 mg/L (≈ 0.112 µM) | 0.01 mg/L (≈ 0.0279 µM) | 0.01 mg/L (≈ 0.0279 µM) | 0.04 mg/L (≈ 0.112 µM) | 0.03 mg/L (≈ 0.0837 µM) | > 0.01 mg/L | 0.01 mg/L (≈ 0.0279 µM) | No. of plaques (HeLa [4]): 68; No. of plaques (HeLa [5]): 18; Reduction (HeLa [9]): 55%; Reduction (HeLa [10]): 87%; ID50 (HeLa [15]): 0.03 pug ml-1; IC50 (HeLa [26]): > 0.01 mg/L; IC50 (HeLa [27]): 0.01 mg/L (≈ 0.0279 µM); IC50 (HeLa [28]): 0.03 mg/L (≈ 0.0837 µM)
CC(C)S(=O)(=O)n1c(N)nc2ccc(/C(=N\O)c3ccccc3)cc21 [ZINVIROXIME] | 49 | 0 | 153 | 127 | 87 | 0% | 16% | 50% | 67% | 100% | 0.14 mg/L (≈ 0.391 µM) | 0.16 mg/L (≈ 0.446 µM) | 0.19 mg/L (≈ 0.53 µM) | 0.37 mg/L (≈ 1.03 µM) | 0.13 mg/L (≈ 0.363 µM) | 0.1 mg/L (≈ 0.279 µM) | 0.25 mg/L (≈ 0.697 µM) | 0.28 mg/L (≈ 0.781 µM) | 0.12 mg/L (≈ 0.335 µM) | 0.07 mg/L (≈ 0.195 µM) | No. of plaques (HeLa [29]): 0; No. of plaques (HeLa [30]): 0; Reduction (HeLa [31]): 100%; Reduction (HeLa [32]): 100%; IC50 (HeLa [15]; Homo sapiens, HeLa, read-out: ID50 (the source's name)): 0.36 mg/L (≈ 1 µM); IC50 (HeLa [26]): 0.07 mg/L (≈ 0.195 µM); IC50 (HeLa [27]): 0.08 mg/L (≈ 0.223 µM); IC50 (HeLa [33]): 0.06 mg/L (≈ 0.167 µM); IC50 (HeLa [28]): 0.3 mg/L (≈ 0.837 µM)
